Results from ChEMBL document CHEMBL4177761, “Highlights of the Structure-Activity Relationships of Benzimidazole Linked Pyrrolidines Leading to the Discovery of the Hepatitis C Virus NS5A Inhibitor Pibrentasvir (ABT-530)” (J Med Chem, 2018).
Substitutions are numbered along the chain they refer to. Values after ≈ are worked out from the molar mass of the structure shown.

Experiments:
[1] = AUC (0 to infinity) in mouse at 3 mg/kg, po by LC-MS method; assay type: ADME, organism-based; parameters: dose 3 mg/kg, route oral, time infinity; conditions: in vivo
Outline: (§1)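 Single dose, 3 mg/kg, in mouse or rat. IV vehicle: DMSO:Tween 80:PEG-400:D5W 2:5:20:73 (v/v). PO vehicle: Phosol 53 MCT:PEG-400:Poloxamer 124:Cremophor RH40 40:20:20:20 (w/w). Acetonitrile protein precipitation, then LC-MS/MS in negative-ion MRM against an internal standard; LOQ ~20 ng/mL.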

[2] = Lipophilicity, log D of the compound by HPLC method; assay type: physicochemical
[3] = Permeability of the compound by PAMPA; assay type: ADME; conditions: read-out: permeability
[4] = Solubility of the compound by CLND method; assay type: physicochemical
[5] = Intrinsic clearance in human microsomes; assay type: ADME, Microsome
[6] = Intrinsic clearance in rat microsomes; assay type: ADME, Microsome
[7] = Tmax in mouse at 3 mg/kg, po by LC-MS method; assay type: ADME, organism-based; conditions: in vivo
[8] = Cmax in mouse at 3 mg/kg, po by LC-MS method; assay type: ADME, organism-based; parameters: dose 3 mg/kg, route oral; conditions: in vivo; outline: as §1
[9] = Drug level in mouse at 3 mg/kg, po at 24 hrs by LC-MS method; assay type: ADME, organism-based; conditions: in vivo, read-out: Drug uptake; outline: as §1
[10] = biological target: T1, Nonstructural protein 5A (Hepatitis C virus) (UniProt Q5L478); assay: Inhibition of NS5A M28T mutant in HuH7 cell infected HCV genotype 1a H77 assessed as decrease in viral replication after 4 days by luciferase reporter gene assay relative to wild type protein; conditions: Hepatitis C virus (isolate H77)
T1 sequence (whole entry): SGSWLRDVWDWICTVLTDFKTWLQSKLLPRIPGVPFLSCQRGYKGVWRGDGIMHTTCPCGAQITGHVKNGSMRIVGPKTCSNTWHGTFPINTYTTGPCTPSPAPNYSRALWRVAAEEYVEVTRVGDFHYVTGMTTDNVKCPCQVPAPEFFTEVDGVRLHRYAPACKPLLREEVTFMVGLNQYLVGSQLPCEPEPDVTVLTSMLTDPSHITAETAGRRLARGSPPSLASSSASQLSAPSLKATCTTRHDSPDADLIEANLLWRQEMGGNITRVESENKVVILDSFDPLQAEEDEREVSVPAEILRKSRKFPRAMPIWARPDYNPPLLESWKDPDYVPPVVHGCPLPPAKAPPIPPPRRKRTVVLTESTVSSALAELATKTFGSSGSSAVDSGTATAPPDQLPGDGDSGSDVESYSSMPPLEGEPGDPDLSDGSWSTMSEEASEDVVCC
Outline: (§2)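 Stable subgenomic luciferase replicons in Huh-7 cells: genotype 1a-H77 carrying NS5A substitutions M28T, Q30E, Q30R, Y93C, Y93H or Y93N, tested alongside the wild-type replicon. Cells are incubated 4 days with compound in DMEM with 5% FBS. Luciferase read-out, EC50 by 4-parameter logistic fit, and fold change versus wild type.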

[11] = biological target: T1, Nonstructural protein 5A (Hepatitis C virus); assay: Inhibition of NS5A Q30E mutant in HuH7 cell infected HCV genotype 1a H77 assessed as decrease in viral replication after 4 days by luciferase reporter gene assay relative to wild type protein; conditions: Hepatitis C virus (isolate H77); outline: as §2
[12] = biological target: T1, Nonstructural protein 5A (Hepatitis C virus); assay: Inhibition of NS5A Q30R mutant in HuH7 cell infected HCV genotype 1a H77 assessed as decrease in viral replication after 4 days by luciferase reporter gene assay relative to wild type protein; conditions: Hepatitis C virus (isolate H77); outline: as §2
[13] = test system: T2, Nonstructural protein 5A (Hepatitis C virus), Q5L478 [Y93C]; assay: Inhibition of NS5A Y93C mutant in HuH7 cell infected HCV genotype 1a H77 assessed as decrease in viral replication after 4 days by luciferase reporter gene assay relative to wild type protein; conditions: Hepatitis C virus (isolate H77); outline: as §2
T2 sequence (whole entry): T1 sequence (whole entry) with Y93C

[14] = test system: T3, Nonstructural protein 5A (Hepatitis C virus), Q5L478 [Y93H]; assay: Inhibition of NS5A Y93H mutant in HuH7 cell infected HCV genotype 1a H77 assessed as decrease in viral replication after 4 days by luciferase reporter gene assay relative to wild type protein; conditions: Hepatitis C virus (isolate H77); outline: as §2
T3 sequence (whole entry): T1 sequence (whole entry) with Y93H

[15] = test system: T4, Nonstructural protein 5A (Hepatitis C virus), Q5L478 [Y93N]; assay: Inhibition of NS5A Y93N mutant in HuH7 cell infected HCV genotype 1a H77 assessed as decrease in viral replication after 4 days by luciferase reporter gene assay relative to wild type protein; conditions: Hepatitis C virus (isolate H77); outline: as §2
T4 sequence (whole entry): T1 sequence (whole entry) with Y93N

[16] = test system: T3, Nonstructural protein 5A (Hepatitis C virus), Q5L478 [Y93H]; assay: Inhibition of NS5A Y93H mutant in HuH7 cell infected HCV genotype 1b Con1 assessed as decrease in viral replication after 4 days by luciferase reporter gene assay relative to wild type protein; conditions: Hepatitis C virus (isolate Con1)
Outline: as §2, with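 “1b-Con1” for “1a-H77”, “NS5A” for “NS5A substitutions M28T, Q30E, Q30R, Y93C,”, “from a” for “by”, “expressed as” for “and”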

[17] = Volume of distribution at steady state during terminal phase in mouse at 5 mg/kg, iv by LC-MS method; assay type: ADME, organism-based; conditions: in vivo, read-out: Vbeta
[18] = Volume of distribution at steady state in mouse at 5 mg/kg, iv by LC-MS method; assay type: ADME, organism-based; conditions: in vivo, read-out: Vdss
[19] = AUC (0 to infinity) in mouse at 5 mg/kg, iv by LC-MS method; assay type: ADME, organism-based; parameters: dose 5 mg/kg, time infinity, route intravenous; conditions: in vivo
[20] = Tmax in mouse at 5 mg/kg, po by LC-MS method; assay type: ADME, organism-based; conditions: in vivo
[21] = AUC (0 to infinity) in mouse at 5 mg/kg, po by LC-MS method; assay type: ADME, organism-based; parameters: dose 5 mg/kg, route oral, time infinity; conditions: in vivo
[22] = Half life in mouse at 3 mg/kg, iv by LC-MS method; assay type: ADME, organism-based; conditions: in vivo; outline: as §1
[23] = Volume of distribution at steady state during terminal phase in mouse at 3 mg/kg, iv by LC-MS method; assay type: ADME, organism-based; conditions: in vivo, read-out: Vbeta
Outline: (§3)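 Mice received a single 3 mg/kg IV dose in 2:5:20:73 (v/v) DMSO:Tween 80:PEG-400:D5W. Heparinized plasma taken at 0.1, 0.25, 0.5, 1, 2, 4, 6, 9, 12 and 24 h. Samples precipitated with acetonitrile and assayed by negative-ion MRM LC-MS. Quantified by unweighted linear regression of parent/internal-standard area ratio against spiked standards; LOQ ~20 ng/mL.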

[24] = Volume of distribution at steady state in mouse at 3 mg/kg, iv by LC-MS method; assay type: ADME, organism-based; conditions: in vivo, read-out: Vdss; outline: as §3
[25] = AUC (0 to infinity) in mouse at 3 mg/kg, iv by LC-MS method; assay type: ADME, organism-based; parameters: dose 3 mg/kg, route intravenous, time infinity; conditions: in vivo; outline: as §1
[26] = Plasma clearance in mouse at 3 mg/kg, iv by LC-MS method; assay type: ADME, organism-based; outline: as §1
[27] = Half life in mouse at 3 mg/kg, po by LC-MS method; assay type: ADME, organism-based; conditions: in vivo; outline: as §1
[28] = Oral bioavailability in mouse at 3 mg/kg by LC-MS method; assay type: ADME, organism-based; conditions: in vivo; outline: as §1

Structure (SMILES)	AUC(0-inf) [1] [ng·h/mL]	logD [2]	Papp [3] [×10⁻⁶ cm/s]	solubility kinetic [4] [µM]	CLint scaled [5] [mL/min/kg]	CLint scaled [6] [mL/min/kg]	Tmax [7] [h]	Cmax [8] [nM]	concentration at 24 h [9] [nM]	also measured
COC(=O)N[C@H](C(=O)N1CCC[C@H]1c1nc2ccc([C@H]3CC[C@H](c4ccc5nc([C@@H]6CCCN6C(=O)[C@@H](NC(=O)OC)C(C)C)[nH]c5c4)N3c3ccc(N4CCCCC4)c(F)c3)cc2[nH]1)C(C)C	2000	4.7	0.01	2.5 (≈ 2.33 µg/mL)	140	162				
COC(=O)N[C@H](C(=O)N1CCC[C@H]1c1nc2cc([C@H]3CC[C@H](c4cc5nc([C@@H]6CCCN6C(=O)[C@@H](NC(=O)OC)C(C)C)[nH]c5cc4F)N3c3cc(F)c(N4CCC(c5ccccc5)CC4)c(F)c3)c(F)cc2[nH]1)C(C)C	14000						24	754	754	
COC(=O)N[C@H](C(=O)N1CCC[C@H]1c1nc2ccc([C@H]3CC[C@H](c4ccc5nc([C@@H]6CCCN6C(=O)[C@@H](NC(=O)OC)C(C)C)[nH]c5c4)N3c3ccc(C(C)(C)C)cc3)cc2[nH]1)C(C)C		5.3	0.14	1.6 (≈ 1.42 µg/mL)	122	167				fold change (FC) [10]: 4; fold change (FC) [11]: 61; fold change (FC) [12]: 14; fold change (FC) [13]: 7; fold change (FC) [14]: 216; fold change (FC) [15]: 510; fold change (FC) [16]: 2; Vd [17]: 1.11 L/kg; Vd [18]: 0.65 L/kg; AUC(0-inf) [19]: 13100 ng·h/mL; Tmax [20]: 1.67 h; AUC(0-inf) [21]: 1390 ng·h/mL
COC(=O)N[C@H](C(=O)N1CCC[C@H]1C(=O)Nc1ccc([C@@H]2CC[C@@H](c3ccc(NC(=O)[C@@H]4CCCN4C(=O)[C@@H](NC(=O)OC)C(C)C)cc3)N2c2ccc(C(C)(C)C)cc2)cc1)C(C)C [OMBITASVIR]	11000						7	636	205	fold change (FC) [10]: 8960; fold change (FC) [12]: 800; fold change (FC) [13]: 1680; fold change (FC) [14]: 41400; fold change (FC) [15]: 66700; fold change (FC) [16]: 77; half-life [22]: 11 h; Vd [23]: 1.8 L/kg; Vd [24]: 1.67 L/kg; AUC(0-inf) [25]: 26400 ng·h/mL; clearance [26]: 1.83 mL/min/kg; half-life [27]: 11.7 h; bioavailability [28]: 41.7%
COC(=O)N[C@H](C(=O)N1CCC[C@H]1c1nc2cc(F)c([C@H]3CC[C@H](c4cc5[nH]c([C@@H]6CCCN6C(=O)[C@@H](NC(=O)OC)C(C)C)nc5cc4F)N3c3cc(F)c(N4CCC(c5ccc(F)cc5)CC4)c(F)c3)cc2[nH]1)C(C)C	26100						24	1710	1710	
COC(=O)N[C@H](C(=O)N1CCC[C@H]1c1nc2ccc([C@H]3CC[C@H](c4ccc5nc([C@@H]6CCCN6C(=O)[C@@H](NC(=O)OC)C(C)C)[nH]c5c4)N3c3ccc(N4CCOCC4)cc3)cc2[nH]1)C(C)C	2	3.2	0.73	14.2 (≈ 13 µg/mL)	113	108				
COC(=O)N[C@H](C(=O)N1CCC[C@H]1c1nc2ccc([C@H]3CC[C@H](c4ccc5nc([C@@H]6CCCN6C(=O)[C@@H](NC(=O)OC)C(C)C)[nH]c5c4)N3c3cc(Cl)c(N4CCCCC4)c(Cl)c3)cc2[nH]1)C(C)C	960	5.9	0.03	< 0.6	< 25	50				
